Compound activity (PubChem)
KCNK3 inh = human KCNK3 channel inhibition, primary screen; B-score at 10 µM; O14649; 340,000 tested, 0.84% active; AID 602410; CHO-KCNK3 thallium flux, FluxOR fluorescence; stronger effect = lower value;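 active = B-score under library mean minus 4 SD, starting fluorescence ratio at most library mean plus 5 SD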;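 also: more negative B-score means stronger inhibition of thallium flux through KCNK3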
hERG protect = compounds protecting human hERG from proarrhythmic drug block. activation (rescue from dofetilide block), less the hit threshold, % at 10 µM. CHO-hERG, FluxOR thallium flux, dofetilide IC70 present. 310,000 tested, 0.51% active. Q12809. AID 1511;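 active = activation above the mean of controls blocked by dofetilide plus 5 SD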;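 also: thallium influx through hERG after potassium depolarization seen as dye fluorescence rise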
Target sequence (Q12809 whole entry, looked up): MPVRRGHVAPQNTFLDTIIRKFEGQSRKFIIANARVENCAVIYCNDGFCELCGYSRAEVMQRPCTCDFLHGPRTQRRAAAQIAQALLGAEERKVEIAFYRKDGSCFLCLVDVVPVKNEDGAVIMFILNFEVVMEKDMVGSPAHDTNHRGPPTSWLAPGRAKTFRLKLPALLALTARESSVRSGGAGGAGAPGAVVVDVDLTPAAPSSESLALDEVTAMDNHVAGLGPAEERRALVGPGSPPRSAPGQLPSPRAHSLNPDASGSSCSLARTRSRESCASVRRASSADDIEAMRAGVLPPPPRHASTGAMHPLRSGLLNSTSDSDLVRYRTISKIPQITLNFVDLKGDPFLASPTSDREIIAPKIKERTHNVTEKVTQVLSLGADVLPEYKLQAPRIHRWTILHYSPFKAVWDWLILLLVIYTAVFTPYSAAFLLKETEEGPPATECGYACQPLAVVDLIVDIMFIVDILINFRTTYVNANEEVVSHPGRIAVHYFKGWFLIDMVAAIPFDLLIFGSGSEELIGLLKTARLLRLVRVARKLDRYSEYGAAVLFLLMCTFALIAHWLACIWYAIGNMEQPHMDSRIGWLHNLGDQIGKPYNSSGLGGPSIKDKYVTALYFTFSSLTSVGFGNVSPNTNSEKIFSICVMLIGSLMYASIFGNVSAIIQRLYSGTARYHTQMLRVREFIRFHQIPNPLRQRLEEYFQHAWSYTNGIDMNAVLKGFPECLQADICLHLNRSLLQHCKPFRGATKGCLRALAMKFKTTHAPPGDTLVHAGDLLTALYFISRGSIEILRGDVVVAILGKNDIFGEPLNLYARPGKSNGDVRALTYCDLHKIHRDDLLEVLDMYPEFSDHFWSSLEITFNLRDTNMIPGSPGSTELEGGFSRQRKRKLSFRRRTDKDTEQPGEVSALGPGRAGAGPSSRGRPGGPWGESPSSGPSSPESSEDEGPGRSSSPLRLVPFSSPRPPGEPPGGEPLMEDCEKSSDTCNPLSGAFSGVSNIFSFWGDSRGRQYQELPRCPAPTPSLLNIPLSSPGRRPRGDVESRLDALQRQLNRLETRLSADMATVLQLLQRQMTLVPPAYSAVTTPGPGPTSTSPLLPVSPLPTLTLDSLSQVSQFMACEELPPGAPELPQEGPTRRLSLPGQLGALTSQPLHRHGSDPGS
KCNK9 block = inhibitors of human KCNK9 two-pore domain potassium channel; Q9NPC2; AID 488922; HEK293 KCNK9, FluxOR thallium flux fluorescence; stronger effect = lower value; 310,000 tested, 1.2% active; B-score at 10 µM;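 active = ratio B-score over 3 SD below the library mean, with starting fluorescence within 5 SD of its mean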;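 also: negative B-score means less thallium flux so channel inhibition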
KCNQ1 act = potentiators or activators of human KCNQ1 potassium channel | P51787 | CHO-K1 KCNQ1, thallium flux FluxOR fluorescence; stronger effect = higher value | B-score at 10 µM | 310,000 tested, 0.35% active | AID 2648;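 active = fluorescence ratio B-score, a plate-corrected score, at least three library SD, with initial intensity B-score within 5 SD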
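Test system: CHO-K1 cells stably expressing KCNQ1 / Medium: assay buffer / Also added: depolarizing K+/Tl+ stimulus, K2SO4 and Tl2SO4 each 12.5 mM in 5x stock / Incubation: 90 min dye loading and 20 min compound exposure, both at room temperature / Signal: thallium influx via FluxOR fluorescence, kinetic imaging / Evaluation: B score of baseline-normalized fluorescence ratio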
KCNQ1 block = human KCNQ1 channel inhibition; B-score at 10 µM; CHO-K1 KCNQ1, FluxOR thallium flux fluorescence; stronger effect = higher value; 310,000 tested, 1.3% active;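 active = compounds whose thallium flux B-score, printed positive for inhibition, exceeds three library SD while starting fluorescence stays within three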;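 also: channel opened by potassium depolarization with thallium stimulus after 20 min compound exposure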
* marks the source's active call; other numbers are inactive results; i = inactive; / = no result shown. Only some compounds are listed: those with a hit (about 3.1% of all), similar ones and a draw of the others.

SMILES	KCNK3 inh	hERG protect	KCNK9 block	KCNQ1 act	KCNQ1 block
O=C(Cc1ccccc1)NC1CCN(S(=O)(=O)c2ccc(C(=O)O)cc2)CC1	i	6.1*	i	i	i
CCC1=NN(C(=O)c2ccc(C)cc2)C(O)(c2ccc(Br)cc2)C1 (stereo not drawn)	i	-10	i	i	i
S=c1[nH]cnc2scc(-c3ccccc3)c12	i	60*	i	18*	i
CN(CC1CCCO1)S(=O)(=O)c1ccc(C(=O)NCc2ccccc2)cc1 (stereo not drawn)	i	-7	i	i	i
Cc1ccc(S(=O)(=O)/C(C#N)=C/c2c(N3CCN(Cc4ccccc4)CC3)nc3ccccn3c2=O)cc1	-11*	-16	i	i	i
COc1ccc(Nc2oc(COc3ccccc3F)nc2C#N)cc1	i	-10	-8*	i	i
FC(F)(F)c1ccc(/C=N/N2CCN(Cc3cccc4ccccc34)CC2)cc1	i	-14	i	i	i
CCOc1ccc(NC(=S)NC(=O)c2ccco2)cc1	i	6.1*	i	12*	i
CC1CCCCN1C(=O)CCC(=O)Nc1nnc(C2CCCCC2)s1 (stereo not drawn)	i	-6	-6.9*	i	i
CCOc1ccc(OCc2cccc(C(=O)Nc3ccc(CN4CCCCC4)cc3)c2)cc1	i	-22	i	i	6*
CCc1cc(C(=O)NC2CCCc3c2cnn3-c2cccc(C)c2C)n(C)n1 (stereo not drawn)	/	-16	i	i	11*
O=C(Cc1noc2ccccc12)NNC(=S)Nc1ccccc1	i	5.7*	i	i	i
CCOc1ccc2ncc(C(=O)c3ccc(OC)cc3)c(N3CCN(CC)CC3)c2c1	i	-10	i	i	i
Cc1ccc2nc3c(c(Nc4cccc(O)c4)c2c1)CCC3	i	-15	i	i	i
OCCN1CCN(c2ncnc3scc(-c4ccc(F)cc4)c23)CC1	i	-6	i	i	i
Cc1ccc(-n2nc3c(=O)n(CC(=O)NC(C)CCc4ccccc4)nc(C)c3c2C)cc1 (stereo not drawn)	i	-5	i	i	i
CC(=O)c1cccc(NC(=O)Cn2cnc(S(=O)(=O)N3CCC(C)CC3)c2)c1	i	-6	i	i	i
COc1ccccc1C(=O)NCC(=O)NNC(=O)C1COc2ccccc2O1 (stereo not drawn)	i	-16	i	i	i
CC(C)CCNC(=O)C(c1ccc(O)cc1)N(C(=O)C1COc2ccccc2O1)c1cccc(O)c1 (stereo not drawn)	i	-13	i	i	7*
COc1ccc(/C=C/C(=O)N2c3ccccc3Sc3ccc(C(F)(F)F)cc32)cc1	i	-11	-7.3*	i	i
O=C(c1cc(-c2ccc(Cl)cc2)n(-c2ccc(Cl)c(Cl)c2)n1)N1CCOCC1	i	-6	i	i	i
CS(=O)(=O)Nc1nc2n(n1)C(c1ccccc1)C=C(c1ccc(Br)cc1)N2 (stereo not drawn)	i	-17	i	i	12*
NC(=O)C1CCN(c2nc(-c3ccccc3)nc3ccccc23)CC1	i	-18	i	i	i
O=C(Nc1ccc(NC(=O)c2cccs2)cc1)c1ccc(Br)o1	i	-6	i	i	i
CCOc1ccc(NC(C)c2cc(Cl)ccc2O)cc1 (stereo not drawn)	i	-5	i	i	i
SMILES	KCNK3 inh	hERG protect	KCNK9 block	KCNQ1 act	KCNQ1 block
Cc1ccc(-c2csc3nc[nH]c(=S)c23)cc1	i	53*	i	26*	i
COc1ccc(/C=C(\C#N)C(=O)OCC(=O)NCc2ccco2)cc1	i	-2	i	i	i
O=C(O)COc1ccccc1/C=N/NC(=O)c1cccc(S(=O)(=O)N2CCOCC2)c1	i	5.4*	i	i	i
COC(=O)CN1C(c2ccc(OC)cc2)=Nc2ccc(Cl)cc2C1c1ccccc1 (stereo not drawn)	i	-10	i	i	i
CCCC1CC(C)(c2csc(Nc3ccc(OCC)cc3)n2)OC1=O (stereo not drawn)	i	-2	-7.7*	i	i
COC(=O)CCN(C(=O)c1ccc([N+](=O)[O-])cc1)c1ccccn1	i	-9	i	i	11*
COc1ccc(OCC(=O)NC(=S)Nc2ccc(N3CCOCC3)c(Cl)c2)cc1	i	-9	i	13*	i
CCOC(=O)N1CCN(C(=O)Cc2c(C(=O)O)n(C)c3ccccc23)CC1	i	-9	i	i	i
Cc1c(Cl)cccc1NS(=O)(=O)c1c(C(=O)N2CCOCC2)c(C)n(C)c1C	i	-6	i	i	i
Cc1ccc(C2(C)NC(=O)N(CC(=O)N3CCN(C(=O)c4cccs4)CC3)C2=O)cc1 (stereo not drawn)	i	/	/	/	/
O=C1C(Cl)=C(N2CCOCC2)C(=O)N1c1cccc(C(F)(F)F)c1	i	-6	i	i	i
CCN1CCN(S(=O)(=O)c2ccc(Cl)c(C(=O)NCc3ccco3)c2)CC1	i	-19	i	i	i
Cc1ccc(NC(=O)COc2ccccc2CNC(C)(C)CC(C)(C)C)cc1	i	-19	i	i	8*
O=c1[nH]cc(N=Cc2cc(Cl)cc(Cl)c2O)c(=O)[nH]1	i	2	i	18*	i
CC(C)n1cc(NC(=O)c2cc(-c3ccccc3)on2)cn1	i	-2	i	11*	i
O=C(Cc1cccc(NC(=O)C2CCCN(C(=O)C3CCC3)C2)c1)Nc1cccc(C(=O)N2CCCC2)c1 (stereo not drawn)	i	/	/	/	/
COc1ccc(N(CC(=O)NC2CC3CCC2C3)S(=O)(=O)c2ccc(C)cc2)cc1OC (stereo not drawn)	i	-9	i	i	i
CCC(NC(=O)CNC(=O)c1ccc2c(c1)OCO2)c1ccc(Br)cc1 (stereo not drawn)	i	/	/	/	/
Cc1ccc(-n2ncc3c2CC(C)(C)CC3NC(=O)C2CCOCC2)cc1 (stereo not drawn)	i	-14	i	i	i
Cc1nn(C)c(C(=O)NC(=S)Nc2ccc([N+](=O)[O-])cc2)c1Cl	i	43*	i	34*	i
Cc1ccc([N+](=O)[O-])cc1NC(=S)NC(=O)c1ccco1	i	5.1*	i	i	i
Oc1c(Br)cc(Br)cc1CNc1ccc(F)cc1	i	-5	i	i	i
COc1ccc(NC(=O)c2sc3nc(C)cc(C)c3c2N)cc1	i	4.8*	i	i	i
CC(C)N(Cc1ccccc1)C(=S)NC(=O)C1(C)CC1(Cl)Cl (stereo not drawn)	i	21*	i	26*	i
CCC1Sc2ccc(S(=O)(=O)CCC(=O)Nc3c(Cl)cc(OC)cc3OC)cc2NC1=O (stereo not drawn)	i	-8	i	i	i
